ChEMBL document CHEMBL4765483 (J Med Chem, 2021)
The source made the active and inactive calls. The rule behind the calls is not given here.

Tests used:
Adenosine receptor A2b [1] = molecular target: T1, Adenosine receptor A2b (Homo sapiens, UniProt P29275); experiment: Antagonist activity at human A2B receptor
T1 sequence (P29275 whole entry): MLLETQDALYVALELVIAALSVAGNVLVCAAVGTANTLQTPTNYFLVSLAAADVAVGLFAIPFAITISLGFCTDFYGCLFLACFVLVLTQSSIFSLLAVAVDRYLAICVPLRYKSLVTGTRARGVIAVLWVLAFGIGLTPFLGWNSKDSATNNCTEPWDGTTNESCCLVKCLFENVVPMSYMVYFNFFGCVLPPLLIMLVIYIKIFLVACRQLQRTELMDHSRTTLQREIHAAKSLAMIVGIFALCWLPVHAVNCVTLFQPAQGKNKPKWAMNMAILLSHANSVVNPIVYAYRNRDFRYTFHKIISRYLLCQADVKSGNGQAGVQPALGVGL

DU-145 [2] = experiment: Antimigratory activity in human DU-145 cells assessed as reduction in cell migration at Ki level incubated for 72 hrs by crystal violet staining based confocal microscopy; format: functional
Outline: (§1)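 Transwell migration, 8.0 μm pore polycarbonate membrane; 10⁵ cells seeded in serum-free medium in upper chamber, complete medium with 10% FBS below. Cells kept in RPMI 1640, 10% FBS. Migration scored after 72 h without or with treatment; migrated cells fixed in 4% paraformaldehyde, crystal violet stained, counted in five random fields; at least three chambers from three experiments.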

PC-3 [3] = experiment: Antimigratory activity in human PC-3 cells assessed as reduction in cell migration at Ki level incubated for 72 hrs by crystal violet staining based confocal microscopy; format: functional; outline: as §1
PC-3 [4] = experiment: Antimetastatic activity in human PC-3 cells assessed as induction of actin skeleton reorganization at Ki level incubated for 72 hrs by confocal laser scanning microscopy; format: functional, cell-based
LNCaP [5] = experiment: Antimigratory activity in human LNCaP cells assessed as reduction in cell migration at Ki level incubated for 72 hrs by crystal violet staining based confocal microscopy; format: functional; outline: as §1
PC-3 [6] = experiment: Antimetastatic activity in human PC-3 cells assessed as effect on cell shape at Ki level incubated for 72 hrs by confocal laser scanning microscopy; format: functional, cell-based
LNCaP [7] = experiment: Toxicity in human LNCaP cells assessed as effect on cell growth at 10 to 100 uM by MTT assay; format: cell-based; details: dose 10-100 µM
Outline: (§2)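 Prostate cancer cells cultured in RPMI 1640 with 10% FBS, penicillin and streptomycin at 37 °C, 5% CO2; tested at 10 and 100 μM by MTT assay with cisplatin as control.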

CYP3A4 [8] = molecular target: T2, CYP3A4 (Homo sapiens, UniProt P08684); experiment: Inhibition of CYP3A4 (unknown origin) expressed in insect cell microsomes at 10 uM in presence of BFC substrate by fluorescence based assay relative to control; format: ADME, Microsome; details: recombinant CYP3A4 expressed in insect cell microsomes, probe BFC
T2 sequence (P08684 whole entry, canonical isoform): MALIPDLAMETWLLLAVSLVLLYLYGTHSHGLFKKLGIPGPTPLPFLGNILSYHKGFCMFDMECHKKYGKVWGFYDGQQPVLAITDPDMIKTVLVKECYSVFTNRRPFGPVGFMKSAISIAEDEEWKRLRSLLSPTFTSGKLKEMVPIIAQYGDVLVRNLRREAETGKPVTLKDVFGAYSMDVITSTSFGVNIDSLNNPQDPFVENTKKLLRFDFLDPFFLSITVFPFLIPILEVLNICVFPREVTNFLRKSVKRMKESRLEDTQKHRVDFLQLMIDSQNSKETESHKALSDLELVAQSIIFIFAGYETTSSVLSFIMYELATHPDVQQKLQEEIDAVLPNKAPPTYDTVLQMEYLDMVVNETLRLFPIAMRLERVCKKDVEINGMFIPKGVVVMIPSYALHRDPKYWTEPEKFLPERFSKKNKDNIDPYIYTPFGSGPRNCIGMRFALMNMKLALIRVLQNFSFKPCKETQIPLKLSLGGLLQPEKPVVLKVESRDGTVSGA
Outline: (§3)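 cDNA-expressed P450 in insect cell microsomes; cofactor mix of KH2PO4 buffer, 1.3 mM NADP, 3.3 mM MgCl2, 3.3 mM glucose-6-phosphate, 0.4 U/mL G6PDH. Preincubated 5 min at 37 °C, started with prewarmed enzyme/substrate mix, stopped at an isoform-specific time. Fluorescence read; percentage inhibition at 1 and 10 μM; mean of n = 3.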

CYP2D6 [9] = molecular target: T3, CYP2D6 (Homo sapiens, UniProt P10635); experiment: Inhibition of CYP2D6 (unknown origin) expressed in insect cell microsomes at 1 uM by fluorescence based assay relative to control; format: ADME, Microsome; details: recombinant CYP2D6 expressed in insect cell microsomes; outline: as §3
T3 sequence (P10635 whole entry): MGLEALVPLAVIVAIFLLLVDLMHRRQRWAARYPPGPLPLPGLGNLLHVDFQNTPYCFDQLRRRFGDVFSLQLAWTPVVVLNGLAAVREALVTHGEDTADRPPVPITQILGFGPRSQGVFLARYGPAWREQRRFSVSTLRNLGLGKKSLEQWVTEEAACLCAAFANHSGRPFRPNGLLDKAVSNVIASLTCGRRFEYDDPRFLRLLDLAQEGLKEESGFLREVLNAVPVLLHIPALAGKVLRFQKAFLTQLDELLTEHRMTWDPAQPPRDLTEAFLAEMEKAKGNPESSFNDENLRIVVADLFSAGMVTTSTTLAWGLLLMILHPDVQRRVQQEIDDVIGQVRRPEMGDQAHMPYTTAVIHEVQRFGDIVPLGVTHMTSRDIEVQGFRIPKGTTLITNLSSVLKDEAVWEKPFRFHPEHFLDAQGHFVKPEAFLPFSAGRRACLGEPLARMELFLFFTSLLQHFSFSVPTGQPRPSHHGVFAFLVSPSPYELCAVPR

CYP3A4 [10] = molecular target: T2, CYP3A4; experiment: Inhibition of CYP3A4 (unknown origin) expressed in insect cell microsomes at 1 uM in presence of DBF substrate by fluorescence based assay relative to control; format: ADME, Microsome; details: recombinant CYP3A4 expressed in insect cell microsomes, probe DBF; outline: as §3
PC-3 [11] = experiment: Toxicity in human PC-3 cells assessed as effect on cell growth at 10 to 100 uM by MTT assay; format: cell-based; details: pc-3, 100 µM, dose 10-100 µM; outline: as §2
CYP3A4 [12] = molecular target: T2, CYP3A4; experiment: Inhibition of CYP3A4 (unknown origin) expressed in insect cell microsomes at 10 uM in presence of DBF substrate by fluorescence based assay relative to control; format: ADME, Microsome; details: recombinant CYP3A4 expressed in insect cell microsomes, probe DBF; outline: as §3
CYP2D6 [13] = molecular target: T3, CYP2D6; experiment: Inhibition of CYP2D6 (unknown origin) expressed in insect cell microsomes at 10 uM by fluorescence based assay relative to control; format: ADME, Microsome; details: recombinant CYP2D6 expressed in insect cell microsomes; outline: as §3
[14] = Stability in human liver microsomes in NADP incubated up to 60 mins by UPLC-MS/MS analysis; format: ADME, Microsome; details: read-out: Stabilty
Outline: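 Human microsomes at 37 °C in 50 mM phosphate buffer pH 7.4 with 3 mM MgCl2, 1 mM NADP, 10 mM glucose-6-phosphate, 1 U/mL G6PDH. Samples at 0, 10, 20, 40, 60 min quenched into cold acetonitrile with 0.5% formic acid, centrifuged; supernatant analysed by UPLC–MS/MS on C18 column.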

CYP3A4 [15] = molecular target: T2, CYP3A4; experiment: Inhibition of CYP3A4 (unknown origin) expressed in insect cell microsomes at 1 uM in presence of BFC substrate by fluorescence based assay relative to control; format: ADME, Microsome; details: recombinant CYP3A4 expressed in insect cell microsomes, probe BFC; outline: as §3
DU-145 [16] = experiment: Toxicity in human DU-145 cells assessed as effect on cell growth at 10 to 100 uM by MTT assay; format: cell-based; details: du-145, 100 µM, dose 10-100 µM; outline: as §2
[17] = molecular target: T4, Adenosine receptor A3 (Homo sapiens) (UniProt P0DMS8); experiment: Displacement of [3H]NECA from adenosine A3 receptor expressed in human HeLa cell membranes at 1 uM incubated for 180 mins by scintillation counting method; details: Cell membrane
T4 sequence (whole entry): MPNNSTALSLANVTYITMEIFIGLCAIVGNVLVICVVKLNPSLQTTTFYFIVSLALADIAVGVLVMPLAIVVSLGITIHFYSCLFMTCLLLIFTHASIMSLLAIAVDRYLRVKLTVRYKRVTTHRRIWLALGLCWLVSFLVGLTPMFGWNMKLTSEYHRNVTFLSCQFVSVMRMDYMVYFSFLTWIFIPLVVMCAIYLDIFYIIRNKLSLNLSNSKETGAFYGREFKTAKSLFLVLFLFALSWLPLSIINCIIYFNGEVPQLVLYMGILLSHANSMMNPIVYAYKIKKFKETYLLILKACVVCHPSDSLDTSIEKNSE
Outline: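 hA3AR in HeLa membranes (3 pmol/mg protein) with 10 nM [3H]NECA (KD 8.7 nM); nonspecific binding with 100 μM R-PIA; incubated 180 min at 25 °C, washed, filtered, radioactivity counted.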

[18] = molecular target: T5, Adenosine receptor A1 (Homo sapiens) (UniProt P30542); experiment: Displacement of [3H]DPCPX from human adenosine A1 receptor expressed in CHO cell membranes at 1 uM incubated for 60 mins by scintillation counting method; details: Cell membrane
T5 sequence (whole entry): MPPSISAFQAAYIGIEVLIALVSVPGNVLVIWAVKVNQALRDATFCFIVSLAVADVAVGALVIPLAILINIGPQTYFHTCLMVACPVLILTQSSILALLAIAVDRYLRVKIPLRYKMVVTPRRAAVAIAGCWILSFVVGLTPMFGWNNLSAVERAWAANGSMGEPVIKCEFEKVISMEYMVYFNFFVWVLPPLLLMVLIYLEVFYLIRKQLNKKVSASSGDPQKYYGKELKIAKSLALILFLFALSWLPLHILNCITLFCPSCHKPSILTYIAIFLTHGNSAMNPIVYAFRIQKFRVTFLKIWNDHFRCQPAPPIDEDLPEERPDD

Adenosine receptor A2b [19] = molecular target: T1, Adenosine receptor A2b; experiment: Displacement of [3H]DPCPX from human adenosine A2B receptor expressed in HEK293 cell membranes incubated for 30 mins by scintillation counting method; set-up: species or system Cell membrane
[20] = molecular target: Adenosine receptor A2a (Homo sapiens) (UniProt P29274); experiment: Displacement of [3H]ZM2421385 from adenosine A2A receptor expressed in human HeLa cell membranes at 1 uM incubated for 30 mins by scintillation counting method; details: Cell membrane
Chain of Adenosine receptor A2a (Homo sapiens) (P29274 whole entry): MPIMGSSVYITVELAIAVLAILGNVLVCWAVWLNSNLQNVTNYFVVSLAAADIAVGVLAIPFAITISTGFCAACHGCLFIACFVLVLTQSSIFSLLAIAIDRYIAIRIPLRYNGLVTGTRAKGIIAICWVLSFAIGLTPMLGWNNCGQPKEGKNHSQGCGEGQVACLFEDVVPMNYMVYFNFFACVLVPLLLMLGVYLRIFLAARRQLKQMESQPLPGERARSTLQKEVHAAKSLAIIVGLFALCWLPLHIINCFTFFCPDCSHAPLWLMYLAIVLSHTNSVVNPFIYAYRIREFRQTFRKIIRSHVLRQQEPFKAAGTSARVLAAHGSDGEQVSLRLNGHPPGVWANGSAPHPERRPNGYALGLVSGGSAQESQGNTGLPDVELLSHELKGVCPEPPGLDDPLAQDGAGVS

Adenosine receptor A1 = molecular target: T6, Adenosine receptor A1 (Homo sapiens, UniProt P30542); experiment: Displacement of [3H]DPCPX from human adenosine A1 receptor expressed in CHO cell membranes incubated for 60 mins by scintillation counting method; set-up: species or system Cell membrane
T6 sequence (P30542 whole entry): T5 sequence (whole entry)

[21] = molecular target: T7, Adenosine receptor A2b (Homo sapiens) (UniProt P29275); experiment: Displacement of [3H]DPCPX from human adenosine A2B receptor expressed in HEK293 cell membranes at 1 uM incubated for 30 mins by scintillation counting method; details: Cell membrane, filed as antagonist
T7 sequence (whole entry): T1 sequence (P29275 whole entry)

Row | inhibition [17] | inhibition [18] | Ki (Adenosine receptor A2b [19]) | inhibition [20] | Structure (SMILES) | Activity (DU-145 [2]) | Activity (PC-3 [3]) | Activity (PC-3 [4]) | Activity (LNCaP [5]) | Activity (PC-3 [6]) | other results
1 |  |  |  |  | CCCn1c(=O)[nH]c2nc(-c3cnn(Cc4cccc(C(F)(F)F)c4)c3)[nH]c2c1=O |  |  |  |  |  | Ki (Adenosine receptor A2b [1]): 6 nM
2 |  |  |  |  | CCCn1c(=O)[nH]c2nc(-c3ccc(S(=O)(=O)N4CCN(c5ccc(Cl)cc5)CC4)cc3)[nH]c2c1=O | Active | Active | Active | Active | Active | 
3 |  |  |  |  | CCOC(=O)C1=C(C)NC(=O)NC1c1ccsc1 (racemic) | Active | 35% | Active | Active | Active | Activity (LNCaP [7]): Non-Toxic; inhibition at 10 µM (CYP3A4 [8]): 44%; inhibition at 1 µM (CYP2D6 [9]): 15%; inhibition at 1 µM (CYP3A4 [10]): 4%; Activity (PC-3 [11]): Non-Toxic; inhibition at 10 µM (CYP3A4 [12]): 12%; inhibition at 10 µM (CYP2D6 [13]): 22%; remaining at 1 h [14]: 65%; inhibition at 1 µM (CYP3A4 [15]): 15%; Activity (DU-145 [16]): Non-Toxic
4 | 1% |  |  |  | CC1=C(C(=O)OC(C)C)C(c2ccco2)NC(=S)N1 (racemic) | Active | 50% | Active | Active | Active | Activity (LNCaP [7]): Non-Toxic; inhibition at 10 µM (CYP3A4 [8]): 13%; inhibition at 1 µM (CYP2D6 [9]): 15%; inhibition at 1 µM (CYP3A4 [10]): 3%; Activity (PC-3 [11]): Non-Toxic; inhibition at 10 µM (CYP3A4 [12]): 1%; inhibition at 10 µM (CYP2D6 [13]): 12%; remaining at 1 h [14]: 77%; inhibition at 1 µM (CYP3A4 [15]): 1%; Activity (DU-145 [16]): Non-Toxic
5 | 5% | 5% | 659 nM | 1% | CC1=C(C(=O)OC2CCCC2)C(c2ccsc2)NC(=O)N1 (racemic) |  |  |  |  |  | 
6 | 3% | 39% | 724 nM | 46% | CC1=C(C(=O)OCC2CC2)C(c2ccsc2)NC(=O)N1 (racemic) |  |  |  |  |  | 
7 | 2% | 48% | 1040 nM | 32% | CC1=C(C(=O)OCC2CCC2)C(c2ccsc2)NC(=O)N1 (racemic) |  |  |  |  |  | 
8 | 16% |  | 326 nM | 31% | CC1=C(C(=O)OCC(C)C)C(c2ccoc2)NC(=O)N1 (racemic) |  |  |  |  |  | Ki (Adenosine receptor A1): 3090 nM
9 | 11% |  |  | 37% | CC1=C(C(=O)OCc2ccccc2)C(c2ccco2)NC(=O)N1C (racemic) |  |  |  |  |  | inhibition [21]: 41%; Ki (Adenosine receptor A1): 1740 nM
